Reference: ChEMBL document CHEMBL1125901, “Synthesis and siderophore activity of albomycin-like peptides derived from N5-acetyl-N5-hydroxy-L-ornithine” (1991)
The source made the active and inactive calls. The calls are words filed in the database; no cut-off is given here.

Legend:
Shigella flexneri [1] = experiment: The relative ability of compound to promote the growth of Shigella flexneri SA 240, a strain lacking the ability to synthesize siderophores was measured as zone stimulation at concentration of 100 uM; type: functional
Procedure, shortened: (§1)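 SA240 (S. flexneri 2a SA100 iucD::Tn5, a siderophore-synthesis mutant) was grown overnight in Luria broth, then seeded at 10^3/mL into Luria agar with the iron chelator EDDA (250 µg/mL). Compounds were made as 10 mM water stocks and diluted in water to the test levels. Sterile disks holding 10 µL were laid on the agar and incubated 18 h at 37 °C. Diameters of the growth-stimulation zones were measured.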

Shigella flexneri [2] = experiment: The relative ability of compound to promote the growth of Shigella flexneri SA 240, a strain lacking the ability to synthesize siderophores was measured as zone stimulation at concentration of 1 mM; type: functional; procedure, shortened: as §1
Shigella flexneri [3] = experiment: The relative ability of compound to promote the growth of Shigella flexneri SA 240, a strain lacking the ability to synthesize siderophores was measured as zone stimulation at concentration of 500 uM; type: functional; procedure, shortened: as §1
Shigella flexneri [4] = experiment: The relative ability of compound to promote the growth of Shigella flexneri SA 240, a strain lacking the ability to synthesize siderophores was measured as zone stimulation at concentration of 5 mM; type: functional; procedure, shortened: as §1
Shigella flexneri [5] = experiment: The relative ability of compound to promote the growth of Shigella flexneri SA 240, a strain lacking the ability to synthesize siderophores was measured as zone stimulation at concentration of 50 uM; NA=No activity; type: functional, organism-based; procedure, shortened: as §1
Shigella flexneri [6] = experiment: The relative ability of compound to promote the growth of Shigella flexneri SA 240, a strain lacking the ability to synthesize siderophores was measured as zone stimulation at concentration of 100 uM; NA=No activity; type: functional, organism-based; procedure, shortened: as §1
Shigella flexneri [7] = experiment: The relative ability of compound to promote the growth of Shigella flexneri SA 240, a strain lacking the ability to synthesize siderophores was measured as zone stimulation at concentration of 5 mM; NA=No activity; type: functional, organism-based; procedure, shortened: as §1

Row | SMILES | Zone of stimulation (Shigella flexneri [1]) | Zone of stimulation (Shigella flexneri [2]) | Zone of stimulation (Shigella flexneri [3]) | Zone of stimulation (Shigella flexneri [4]) | Zone of stimulation (Shigella flexneri [5]) | Zone of stimulation (Shigella flexneri [6]) | Zone of stimulation (Shigella flexneri [7])
1 | CC(=O)N(O)CCC[C@H](NC(=O)[C@H](CCCN(O)C(C)=O)NC(=O)[C@@H](N)CCCN(O)C(C)=O)C(=O)N[C@@H](C(=O)O)c1ccc(O)cc1 | 15 mm | 40 mm | 25 mm | 45 mm | inactive |  | 
2 | CC(=O)N(O)CCC[C@H](NC(=O)[C@H](CCCN(O)C(C)=O)NC(=O)[C@@H](N)CCCN(O)C(C)=O)C(=O)N[C@H](CO)C(=O)O |  | 12 mm | 12 mm | 18 mm |  | inactive | 
3 | CC(=O)N(O)CCC[C@H](NC(=O)[C@H](CCCN(O)C(C)=O)NC(=O)[C@@H](N)CCCN(O)C(C)=O)C(=O)O | 13 mm | 37 mm | 30 mm | 40 mm | inactive |  | 
4 | CC(=O)N(O)CCC[C@H](NC(=O)[C@H](CCCN(O)C(C)=O)NC(=O)[C@@H](N)CCCN(O)C(C)=O)C(=O)N[C@@H](C(=O)O)c1ccccc1 | 17 mm | 41 mm | 28 mm | 45 mm | inactive |  | 
5 | CC(=O)N(O)CCC[C@H](NC(=O)[C@H](CCCN(O)C(C)=O)NC(=O)[C@@H](N)CCCN(O)C(C)=O)C(=O)N[C@H](CO)C(=O)N[C@H](CC(=O)O)C(=O)O |  |  |  |  |  |  | inactive
6 | CC(=O)N(O)CCC[C@H](N)C(=O)O |  |  |  |  |  |  | inactive
